Screening results (PubChem BioAssay)
HSP90 refold inh – HSP90 refolding inhibition in rabbit reticulocyte lysate. luciferase refolding luminescence, 3 h. inhibition, % at 5.6 µM. 290,000 compounds, 0.91% hits. AID 1789;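 active = inhibition above the screen-wide mean plus 3 SD, computed separately per campaign, cut at about 16% in these data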;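 note: 0% = DMSO wells and 100% = 60 µM geldanamycin wells; inhibitors lower the luminescence because luciferase stays unfolded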
HSF1 inhib – HSF1 inhibition. NIH3T3-HGL HSE-luciferase, MG132-induced, luminescence 8 h; hits give low values. activity change, negative = inhibition, % at 7.5 µM (by protocol). 300,000 compounds, 0.77% hits;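 active = more than half of replicate wells show activity change below -50%, luminescence cut by over half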;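 note: luciferase reports HSF-1 transcriptional activity via heat shock element; 0% = median of DMSO wells and -100% = zero luminescence signal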
Lipid droplet – hepatic lipid droplet formation modulation | AID 1656 | AML12 mouse hepatocytes, oleate lipid droplets, BODIPY imaging | 240,000 compounds, 0.4% hits | inhibition, % at 6.5 µM;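 active = lipid droplet intensity inhibited by at least 50%, with more than 500 cells counted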
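Test system: AML12 hepatocytes (mouse); reagent: oleate loading, 100 µM; dosing: one dose, 6.5 µM compound; incubation: overnight exposure; signal: fluorescence imaging, 20x objective, two fields per well; read-out basis: % inhibition of corrected integrated BODIPY droplet signal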
HSF-1 act – increases HSF-1 driven luciferase reporter signal | NIH3T3-HGL HSF-1 luciferase reporter, MG132, 8 h; 100% = twice DMSO control signal | activation, % at 9 µM | 300,000 compounds, 1.7% hits;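 active = mean replicate activation of at least 50% with a set share of replicates each reaching 50%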;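 note: 0% = median of the neutral control wells and 100% = twice that signal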
NS3 helicase inh – inhibitors of Hepatitis C virus NS3 helicase; 290,000 compounds, 0.56% hits; NS3 helicase DNA unwinding, Cy5 molecular beacon fluorescence; inhibition, % at 10.9 µM;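 active = inhibition above the mean of all tested compounds plus 3 SD, set per campaign, cut at about 35% in these data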;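 note: 0% = DMSO wells and 100% = thioflavine S control wells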
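Measured by: Cy5 fluorescence, 0 and 60 min reads / Assay system: NS3 helicase fragment of HCV / Control set: low DMSO, high thioflavine S at 110 µM / Times: 1 h reaction at 25 °C, ATP-initiated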
HSP90 confirm – HSP90 inhibition, confirmation assay; rabbit reticulocyte lysate, luciferase refolding luminescence, 3 h; inhibition, % at 5.9 µM; shares compounds with HSP90 refold inh; 2,300 compounds, 64% hits; in the data active = inhibition above about 18%;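 note: 0% = vehicle wells and 100% = reference inhibitor wells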
luciferase ctr – firefly luciferase inhibition, HSP90 counter-screen. shares compounds with HSP90 refold inh. purified native firefly luciferase, luminescence. inhibition, % at 5.9 µM. 2,300 compounds, 48% hits;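 active = inhibition above the mean inhibition of all tested sample wells plus 3 SD, cut at about 10% in these data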;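 note: 0% = DMSO with luciferase and 100% = wells lacking luciferase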
Target sequence (P08659 whole entry, looked up): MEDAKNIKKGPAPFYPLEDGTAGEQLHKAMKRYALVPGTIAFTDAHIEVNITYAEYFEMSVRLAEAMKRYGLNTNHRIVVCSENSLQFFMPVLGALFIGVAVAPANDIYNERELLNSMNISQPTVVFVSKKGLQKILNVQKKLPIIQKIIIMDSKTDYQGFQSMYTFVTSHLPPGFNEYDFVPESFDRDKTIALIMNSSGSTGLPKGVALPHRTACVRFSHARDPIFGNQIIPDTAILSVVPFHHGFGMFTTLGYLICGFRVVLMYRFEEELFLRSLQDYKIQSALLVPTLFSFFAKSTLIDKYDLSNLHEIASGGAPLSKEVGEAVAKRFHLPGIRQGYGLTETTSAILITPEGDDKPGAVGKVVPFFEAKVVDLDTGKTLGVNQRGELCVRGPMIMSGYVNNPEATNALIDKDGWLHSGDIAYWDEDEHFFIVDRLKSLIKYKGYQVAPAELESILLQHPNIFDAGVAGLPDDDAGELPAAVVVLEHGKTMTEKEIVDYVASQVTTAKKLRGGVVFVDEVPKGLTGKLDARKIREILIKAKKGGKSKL
* hit, by the source's call; . = no result given. An excerpt weighted towards active compounds, which were near 3.8% of everything screened.

SMILES | HSP90 refold inh | HSF1 inhib | Lipid droplet | HSF-1 act | NS3 helicase inh | HSP90 confirm | luciferase ctr
Cn1nnnc1SCC(=O)N1CCOCC1 | 1 | -10 | -10 | -18 | -1 | . | .
CC(C)CC(=O)Nc1nnc(S(=O)(=O)N2CCCCCC2)s1 | -6 | -1 | 0 | 2 | -1 | . | .
Cc1ccc(C(=O)n2cnnc2N)cc1C | -2 | -9 | -1 | -1 | 2 | . | .
COc1ccc(C/C(C)=N/NC(=S)Nc2ccccc2F)cc1 | 36* | -64* | 2 | -70 | 5 | 48* | 35*
O=C(c1ccc(CSc2nc3ccncc3[nH]2)cc1)N1CCCCCC1 | 27* | 2 | 1 | 13 | 9 | 51* | 27*
Cc1ccc(-c2csc(NC(=O)c3ccc(-c4ccccc4)cc3)n2)o1 | 37* | -25 | -3 | -27 | 9 | 36* | 0
COC(=O)c1ccc2nc(-c3ccc4c(c3)OCO4)cn2c1 | 18* | 5 | 14 | 26 | 8 | 73* | 65*
COc1ccc(C(=O)c2c[nH]c(C(=O)NCc3ccco3)c2)cc1 | 3 | 8 | . | -2 | 0 | . | .
Cc1cc(C)n(CC(=O)Nc2ccc(N3CCOCC3)c(Cl)c2)c(=O)c1C#N | 0 | -8 | 8 | -13 | -6 | . | .
N#CCCN(Cc1ccccc1)S(=O)(=O)c1cccs1 | -3 | 0 | 2 | 13 | 6 | . | .
CNc1nnc(-c2ccc(N(C)C)cc2)s1 | 20* | . | -12 | . | 3 | 47* | 37*
Cc1nc(CS(=O)(=O)c2ccc(Cl)cc2)sc1C(=O)O | 33* | -3 | 17 | -13 | 18 | 49* | 1
CCc1cccc2sc(N(CCCN3CCOCC3)C(=O)CS(=O)(=O)c3ccccc3)nc12 | . | 5 | . | 5 | . | . | .
CC(OC(=O)CCN1C(=O)C2CC=CCC2C1=O)C(=O)Nc1cccc(C#N)c1 (centres undefined) | . | -3 | . | -4 | . | . | .
Cc1ccccc1-n1c(C)cc(/C=C(\C#N)C(=O)NCC2CCCO2)c1C (centres undefined) | 20* | -39 | -12 | -53 | 1 | 37* | 25*
C(=C\c1ccc2ccccc2n1)/c1ccccc1 | 35* | -30 | 8 | -12 | -6 | 83* | 77*
Cc1ccc(NC2=C([N+](=O)[O-])CS(=O)(=O)C2)cc1 | 0 | 4 | -2 | 38 | 16 | . | .
COc1ccccc1NC(=O)COc1coc(CN2CCN(c3ccccc3)CC2)cc1=O | . | 0 | . | 17 | . | . | .
CC(C)(C)NC(=O)N1CCCN(c2ccc(C(F)(F)F)cn2)CC1 | 1 | 1 | -1 | -7 | -8 | . | .
COc1ccc(OC)c(S(=O)(=O)Nc2c(C)n(C)n(-c3ccccc3)c2=O)c1 | -1 | -19 | . | -12 | -9 | . | .
Cc1ccc(C(=O)Nc2cccc(C(=O)O)c2)cc1 | 82* | -72* | . | -72 | 1 | 88* | 83*
Clc1ccc(-n2ncc3c(N4CCCCCC4)ncnc32)cc1 | 63* | -89* | 3 | -90 | -8 | 83* | 86*
Nc1nc2ccccc2n1C(=O)c1ccc(F)cc1 | 40* | 15 | 6 | 39 | -11 | 54* | 35*
O=C(NC1=NCCS1)c1cc2ccccc2o1 | 34* | 6 | . | 30 | -2 | 56* | 47*
CCOC(=O)c1ccccc1OC(=O)CS(=O)c1ccccc1[N+](=O)[O-] (centres undefined) | -1 | 27 | -12 | 24 | 4 | . | .
SMILES | HSP90 refold inh | HSF1 inhib | Lipid droplet | HSF-1 act | NS3 helicase inh | HSP90 confirm | luciferase ctr
CC1CN(C(=O)CSc2nnc(NC(=O)NC(C)(C)C)s2)CC(C)O1 (centres undefined) | . | -2 | . | 3 | . | . | .
Fc1cccc(/C=N/Nc2nncc3ccccc23)c1 | 29* | 24 | . | 17 | -13 | 51* | 41*
COc1ccc(-c2ccn(-c3cccc(F)n3)n2)cc1 | 22* | . | 3 | . | 6 | 33* | 18*
Cc1ccc(/C=N/NC(=O)Cc2c(F)cccc2Cl)s1 | 3 | 5 | 9 | 22 | 16 | . | .
COc1ccc(/C(N)=N/OC(=O)CCc2ccccc2)cc1OC | -3 | 20 | 2 | 28 | -8 | . | .
O=C(NCc1ccco1)c1ccccc1Br | 19* | 4 | 1 | -4 | 1 | 0 | -6
O=C(CSc1nnnn1-c1ccccc1)Nc1ncc(Cc2cccc(Cl)c2Cl)s1 | 2 | -11 | -7 | -18 | 2 | . | .
CCOC(=O)[C@@H]1[C@H]2COc3cc(OC)ccc3[C@@H]2N2C(=O)N(c3cccc(Cl)c3)C(=O)[C@@]12C | -2 | 4 | -1 | -5 | -8 | . | .
CCOC(=O)c1cc(-c2ccccc2)sc1NC(=O)C(C)N1C(=O)NC(C)(c2ccc(Cl)cc2)C1=O (centres undefined) | 18* | -1 | 16 | -16 | 5 | 9 | -6
Nc1n[nH]c(=S)n1/N=C1/C(=O)Nc2ccccc21 | -1 | . | 1 | . | -2 | . | .
Cn1c2ccccc2c(=O)c2c(=O)n(Cc3ccco3)c(-c3ccc(C(C)(C)C)cc3)nc21 | 5 | -7 | -8 | 0 | 3 | . | .
COC(=O)c1ccc(N/C=C/C(=O)c2ccccc2)cc1 | 21* | 1 | -19 | -21 | -3 | 52* | 3
COc1ccccc1-c1ccc(C(=O)O)o1 | 46* | -9 | 0 | 7 | 4 | 54* | -14
COc1ccc(-c2cc3nnc(-c4ccccc4)nc3s2)cc1 | 21* | -47 | -4 | -59 | 3 | 45* | 43*
O=C(O)CSc1nnc(NC(=O)c2ccc3c(c2)OCO3)s1 | 26* | -14 | 2 | -22 | -7 | 26* | -8
O=C(Nc1ccc(Br)cn1)c1coc(=O)c(Br)c1 | 30* | 0 | 5 | 23 | 13 | 21* | -6
COc1ccc(C(=O)Nc2nc3ccccc3s2)cc1 | 37* | -17 | -10 | -17 | 24 | 73* | 67*
O=[N+]([O-])c1c(NCCCO)cc(SCc2ccco2)c2nonc12 | -1 | -22 | -2 | -38 | 25 | . | .
CCN(CC)c1ccc(CC(=O)NC(C)Cc2ccccc2)cc1 (centres undefined) | -3 | -8 | . | -6 | 0 | . | .
CC(C)CC1C(C#N)=C(N)Oc2n[nH]c(-c3cccs3)c21 (centres undefined) | 18* | 6 | 13 | -3 | -2 | -7 | 1
COC(=O)c1ccc(OC(=O)CS(=O)c2ccccc2[N+](=O)[O-])cc1 (centres undefined) | 1 | 9 | -4 | 24 | 14 | . | .
CCOc1ccccc1Nc1nc(-c2sc(NC(=O)c3ccc([N+](=O)[O-])cc3)nc2C)cs1 | 79* | -45 | . | -48 | 12 | 20* | -4
COc1cccc(CNc2ccc(N3CCCCC3)cc2)c1OC | -2 | . | 6 | . | 9 | . | .
C/C(=N/NC(=O)c1ccccn1)c1ccc(O)cc1 | 20* | 10 | -5 | 31 | 12 | 6 | -14
CN(/C(=N/S(=O)(=O)c1ccccc1)c1ccccc1)S(=O)(=O)c1ccccc1 | -2 | 0 | -9 | 9 | -7 | . | .
CC(=O)c1cccc(N(CC(=O)NC2CCCC2)C(=O)CNC(=O)c2cccs2)c1 | -1 | -3 | 8 | -16 | 0 | . | .
